Data from the M2OR odorant receptor database.
Where a chain is given by its changes, count along the chain named.

Assays:
Details in all cases: stereoisomer not certain
O51F1 [1] = system: T1, O51F1
T1 sequence (whole entry): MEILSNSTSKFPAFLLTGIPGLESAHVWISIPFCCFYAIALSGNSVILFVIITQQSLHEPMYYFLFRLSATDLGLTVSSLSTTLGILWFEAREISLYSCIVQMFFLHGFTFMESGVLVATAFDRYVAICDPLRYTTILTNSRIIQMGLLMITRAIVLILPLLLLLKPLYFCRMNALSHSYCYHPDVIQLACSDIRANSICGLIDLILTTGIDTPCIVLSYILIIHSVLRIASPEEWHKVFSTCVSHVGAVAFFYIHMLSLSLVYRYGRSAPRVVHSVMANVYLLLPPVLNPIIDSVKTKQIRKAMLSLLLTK
How it was run: (§1)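 Each receptor–molecule pair is labelled responsive or non-responsive (inactive) according to whether the original authors judged the measured signal statistically different from baseline. The data were taken from the main text and supplementary material of published papers and checked for typos and inconsistencies. Assay methods differed by source, with transient luciferase assays in mammalian cell lines being common.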

O51F1 [2] = system: T2, O51F1; remark: listed apart in the source
T2 sequence (whole entry): T1 sequence (whole entry) with A13T
How it was run: as §1

O51F2 Y341S = system: T3, O51F2 Y341S
T3 sequence (whole entry): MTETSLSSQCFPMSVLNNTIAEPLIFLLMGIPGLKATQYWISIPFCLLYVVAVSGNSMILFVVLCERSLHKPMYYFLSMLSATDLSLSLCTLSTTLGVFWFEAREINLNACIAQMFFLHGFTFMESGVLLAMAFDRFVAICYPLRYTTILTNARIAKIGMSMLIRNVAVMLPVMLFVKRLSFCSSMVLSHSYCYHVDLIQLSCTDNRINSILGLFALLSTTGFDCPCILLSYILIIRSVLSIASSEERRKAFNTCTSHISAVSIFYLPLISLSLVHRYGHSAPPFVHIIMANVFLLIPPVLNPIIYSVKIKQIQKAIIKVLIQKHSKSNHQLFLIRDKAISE
How it was run: as §1

O51G1 = system: T4, O51G1
T4 sequence (whole entry): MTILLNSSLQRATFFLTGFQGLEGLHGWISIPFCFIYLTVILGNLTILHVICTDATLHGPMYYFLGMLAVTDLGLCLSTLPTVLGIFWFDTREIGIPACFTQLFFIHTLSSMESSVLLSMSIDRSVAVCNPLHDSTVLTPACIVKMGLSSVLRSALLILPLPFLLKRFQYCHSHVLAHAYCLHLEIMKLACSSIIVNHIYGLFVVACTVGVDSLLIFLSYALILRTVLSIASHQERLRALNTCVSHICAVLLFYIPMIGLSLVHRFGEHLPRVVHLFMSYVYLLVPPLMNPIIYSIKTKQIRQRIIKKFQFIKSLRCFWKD
How it was run: as §1

O51I1 V164L = system: T5, O51I1 V164L
T5 sequence (whole entry): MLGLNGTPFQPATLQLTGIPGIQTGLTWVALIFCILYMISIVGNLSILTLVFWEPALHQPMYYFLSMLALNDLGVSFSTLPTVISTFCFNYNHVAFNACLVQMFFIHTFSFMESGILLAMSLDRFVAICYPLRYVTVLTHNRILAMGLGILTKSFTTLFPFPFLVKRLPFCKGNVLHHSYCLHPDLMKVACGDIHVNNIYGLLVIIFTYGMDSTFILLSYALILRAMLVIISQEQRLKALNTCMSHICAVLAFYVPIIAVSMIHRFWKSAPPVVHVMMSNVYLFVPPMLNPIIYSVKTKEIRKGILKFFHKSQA
How it was run: as §1

O51J1 R75H I202V = system: T6, O51J1 R75H I202V
T6 sequence (whole entry): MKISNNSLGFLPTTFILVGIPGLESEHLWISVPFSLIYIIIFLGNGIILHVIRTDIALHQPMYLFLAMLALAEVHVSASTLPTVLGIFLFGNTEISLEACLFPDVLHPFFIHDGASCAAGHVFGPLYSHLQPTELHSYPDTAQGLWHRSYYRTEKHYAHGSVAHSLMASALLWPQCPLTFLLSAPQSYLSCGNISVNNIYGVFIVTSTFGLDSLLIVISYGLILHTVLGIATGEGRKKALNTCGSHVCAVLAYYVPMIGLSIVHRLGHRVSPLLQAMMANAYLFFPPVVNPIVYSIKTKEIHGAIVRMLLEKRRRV
How it was run: as §1

O51L1 = system: T7, O51L1
T7 sequence (whole entry): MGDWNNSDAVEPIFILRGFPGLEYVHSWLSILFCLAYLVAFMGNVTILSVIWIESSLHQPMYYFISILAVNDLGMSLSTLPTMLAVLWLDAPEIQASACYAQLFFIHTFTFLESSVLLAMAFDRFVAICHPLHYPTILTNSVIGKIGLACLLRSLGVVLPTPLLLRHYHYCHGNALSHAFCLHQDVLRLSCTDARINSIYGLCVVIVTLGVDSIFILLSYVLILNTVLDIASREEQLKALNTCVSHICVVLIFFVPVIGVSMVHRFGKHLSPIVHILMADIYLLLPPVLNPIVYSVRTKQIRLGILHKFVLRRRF
How it was run: as §1

O51T1 = system: T8, O51T1
T8 sequence (whole entry): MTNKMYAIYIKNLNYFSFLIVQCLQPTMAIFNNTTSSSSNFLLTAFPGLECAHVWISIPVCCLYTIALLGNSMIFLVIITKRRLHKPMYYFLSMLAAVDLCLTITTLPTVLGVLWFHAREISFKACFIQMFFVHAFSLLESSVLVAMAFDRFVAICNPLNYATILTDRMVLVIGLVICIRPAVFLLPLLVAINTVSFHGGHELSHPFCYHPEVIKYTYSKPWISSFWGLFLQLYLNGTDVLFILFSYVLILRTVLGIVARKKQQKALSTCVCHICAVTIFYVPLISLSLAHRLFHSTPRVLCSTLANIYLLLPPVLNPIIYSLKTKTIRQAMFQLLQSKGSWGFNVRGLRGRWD
How it was run: as §1

O51V1 L36F N51T G96W = system: T9, O51V1 L36F N51T G96W
T9 sequence (whole entry): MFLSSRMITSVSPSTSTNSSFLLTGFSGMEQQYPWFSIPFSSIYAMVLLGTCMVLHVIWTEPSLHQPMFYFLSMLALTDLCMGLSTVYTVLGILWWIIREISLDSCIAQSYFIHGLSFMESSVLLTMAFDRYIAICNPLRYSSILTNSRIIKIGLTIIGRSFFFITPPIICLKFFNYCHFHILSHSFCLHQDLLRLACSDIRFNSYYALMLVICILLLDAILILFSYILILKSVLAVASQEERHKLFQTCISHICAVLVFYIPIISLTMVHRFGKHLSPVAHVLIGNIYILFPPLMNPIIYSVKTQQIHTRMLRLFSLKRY
How it was run: as §1

O51J1 = system: O51J1
Chain of O51J1 (as listed by the source): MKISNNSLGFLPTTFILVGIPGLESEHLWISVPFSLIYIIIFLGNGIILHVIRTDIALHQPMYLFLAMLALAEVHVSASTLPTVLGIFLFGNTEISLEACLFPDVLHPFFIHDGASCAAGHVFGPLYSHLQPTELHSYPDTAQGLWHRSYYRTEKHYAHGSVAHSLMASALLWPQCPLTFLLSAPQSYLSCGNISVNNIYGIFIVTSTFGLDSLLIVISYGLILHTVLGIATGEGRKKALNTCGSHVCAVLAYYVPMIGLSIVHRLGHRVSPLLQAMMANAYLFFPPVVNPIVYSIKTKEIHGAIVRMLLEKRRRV
How it was run: as §1

Measured: odorant receptor agonist call;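 note: active if original authors judged signal statistically different from baseline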

CCC1OC(=O)C(O)=C1C (stereo not drawn)
not listed: O51J1
inactive: all other assays above

CCC1OC(C)=C(O)C1=O (stereo not drawn)
not listed: O51J1
inactive: all other assays above

CC1=C(O)C(=O)C(C)O1 (stereo not drawn)
not listed: O51J1
inactive: all other assays above

CCCC(C)=CC(=O)O
inactive: O51J1

CC1=NC(C)C(C)S1 (stereo not drawn)
not listed: O51J1
inactive: all other assays above

C=C(C)C1CCC(C)C(=O)C1 (stereo not drawn)
inactive: O51F1 [1] | O51F1 [2]

CCCCCCC=CCCC=O
not listed: O51F1 [2] | O51T1 | O51J1
inactive: all other assays above

CC1=C(O)C(=O)OC1C (stereo not drawn)
not listed: O51J1
inactive: all other assays above

CCCC(S)CCOC(C)=O (stereo not drawn)
not listed: O51J1
inactive: all other assays above

Cc1cnc(C)c(C)n1
not listed: O51J1
inactive: all other assays above
